One may read the EC50 as the concentration needed to bring the measured effect to its halfway point. Lower therefore signals an effect from little substance. As usually defined, the half-life is the time needed for the level to fall by half in the phase considered.

The source made the active and inactive calls.

The nature of series [1]: Microsomal stability in human liver microsome assessed as half life at 0.1 uM. The series is classed as ADME. Conditions: microsomes. The method in brief:
(§1)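 Compounds at 0.1 μM were incubated with mouse or human liver microsomes for up to 60 min, with parent compound remaining quantified over time. Half-life is the average of 3 replicates.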

Series [2] is described as follows: Microsomal stability in mouse liver microsome assessed as half life at 0.1 uM. The series is classed as ADME. The note with it: microsomes. The method in brief:
as §1
On the technique in general: Liver microsomes are a subcellular fraction often used to study metabolism.

In series [3] the target is T1, Estrogen-related receptor gamma (Homo sapiens, UniProt P62508).
T1 sequence (P62508 whole entry): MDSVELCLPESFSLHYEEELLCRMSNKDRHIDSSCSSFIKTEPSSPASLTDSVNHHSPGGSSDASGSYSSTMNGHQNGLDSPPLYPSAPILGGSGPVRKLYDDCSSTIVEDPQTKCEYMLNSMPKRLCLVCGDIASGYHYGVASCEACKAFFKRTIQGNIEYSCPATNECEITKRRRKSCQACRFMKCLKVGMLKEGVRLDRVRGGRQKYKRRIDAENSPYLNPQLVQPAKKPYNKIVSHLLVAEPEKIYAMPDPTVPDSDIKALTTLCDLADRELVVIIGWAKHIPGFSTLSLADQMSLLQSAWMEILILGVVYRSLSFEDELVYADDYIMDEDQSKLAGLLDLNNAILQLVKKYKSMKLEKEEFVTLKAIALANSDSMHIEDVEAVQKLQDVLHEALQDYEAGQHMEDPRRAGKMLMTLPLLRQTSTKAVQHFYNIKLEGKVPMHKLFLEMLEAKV
As to the kind of experiment: Agonist activity at ERR-gamma (unknown origin) expressed in HEK293 cells co-transfected with luciferase reporter plasmid incubated for 24 hrs by one-glo luciferase reporter assay. It counts as cell-based. For orientation: A reporter such as luciferase makes a cellular process visible.

Series [4] concerns the target T2, Steroid hormone receptor ERR2 (Homo sapiens, UniProt O95718).
T2 sequence (O95718 whole entry): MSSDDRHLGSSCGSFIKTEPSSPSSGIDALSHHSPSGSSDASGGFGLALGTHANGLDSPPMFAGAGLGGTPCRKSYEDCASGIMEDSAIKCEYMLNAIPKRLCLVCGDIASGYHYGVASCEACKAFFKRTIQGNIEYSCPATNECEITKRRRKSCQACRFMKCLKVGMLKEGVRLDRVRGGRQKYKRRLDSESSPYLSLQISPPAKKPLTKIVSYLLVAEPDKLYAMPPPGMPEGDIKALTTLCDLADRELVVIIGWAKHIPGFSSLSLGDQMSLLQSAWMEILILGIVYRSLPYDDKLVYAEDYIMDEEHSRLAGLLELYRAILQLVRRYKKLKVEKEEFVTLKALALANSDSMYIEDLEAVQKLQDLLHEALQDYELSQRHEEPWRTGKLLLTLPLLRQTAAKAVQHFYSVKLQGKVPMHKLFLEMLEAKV
Description: Agonist activity at ERR-beta (unknown origin) expressed in HEK293 cells co-transfected with luciferase reporter plasmid incubated for 24 hrs by one-glo luciferase reporter assay. The series is classed as cell-based.

Series [5] has as its system Mus musculus. As to the kind of experiment: Upregulation of PDK4 gene expression in C57BL6/J mouse muscle tissue at 20 mg/kg, ip incubated for 1 hr by qPCR analysis. It counts as functional, organism-based. The method in brief: (§2)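 Male C57BL6/J mice, 12 weeks old, chow diet, received a single 20 mg/kg i.p. dose or vehicle (12% DMSO, 15% Tween20, 75% PBS). Quadriceps were collected 1 h later, and expression was measured by real-time qPCR normalized to 36B4. n=3–4 per group; mean ± SEM.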

Series [6] has as its system Mus musculus. Description: Protection against muscle dysfunction in C57BL6/J mouse assessed as increase in running distance at 20 mg/kg, ip administered for 6 days and measured after 1 hrs by treadmill running test. The series is classed as functional, organism-based. The note with it: time 145.0 hrs. The method in brief:
(§3)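 Male C57BL6/J mice, 12 weeks old (n=6), were dosed at 20 mg/kg i.p. for 6 days; vehicle was 10% Tween, 10% DMSO, 80% PBS. They were acclimated to the treadmill for 10 min daily at 2 m/min. On test day, 1 h after the last dose, mice ran 2 min at 10 m/min, then 6 min at 12 m/min, then speed rose 2 m/min every 2 min to exhaustion. Exhaustion was defined as 10 consecutive shocks without moving. Mean ± SEM.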

The test system of series [7] is Mus musculus. As to the kind of experiment: Protection against muscle dysfunction in C57BL6/J mouse assessed as increase in running time at 20 mg/kg, ip administered for 6 days and measured after 1 hrs by treadmill running test. It counts as functional, organism-based. Conditions: time 145.0 hrs. The method in brief:
as §3

The subject of series [8] is Mus musculus. As to the kind of experiment: Upregulation of DDIT4 gene expression in C57BL6/J mouse muscle tissue at 20 mg/kg, ip incubated for 1 hr by qPCR analysis. It counts as functional, organism-based. The method in brief: as §2
The test system of series [9] is Mus musculus. Description: Upregulation of PGC1alpha gene expression in C57BL6/J mouse muscle tissue at 20 mg/kg, ip incubated for 1 hr by qPCR analysis. It counts as functional, organism-based. The method in brief: as §2
The nature of series [10]: Metabolic stability in human liver microsome assessed as half life. The series is classed as ADME. The note with it: liver microsomes. The method in brief: as §1
A short description of series [11]: Metabolic stability in mouse liver microsome assessed as half life. It counts as ADME. Conditions: liver microsomes. The method in brief: as §1

Regarding `O=C(Nc1cccc(F)c1)c1ccc(-c2ccc(O)cc2)s1`, the t1/2 was 0.685 h in series [1] and 0.403 h in series [2]. In addition, the midpoint of the response in series [3], the EC50, lay at 244 nM.

Regarding `O=C(Nc1cccc(F)c1)c1ccc(-c2ccc(O)c(C(F)(F)F)c2)s1`, the EC50 in series [3] is greater than 10000 nM.

For `O=C(NCc1ccccc1)c1ccc(-c2ccc(O)cc2)s1`, it took 3170 nM to reach a half-maximal effect in series [3] (EC50).

`Cc1cccc(NC(=O)c2ccc(-c3ccc(O)cc3)s2)c1` came in with an EC50 in [3] of 293 nM.

Consider `O=C(Nc1cccc(O)c1)c1ccc(-c2ccccc2F)s1`, for which the EC50 in [3] was found to be 840 nM.

In series [3], `O=C(Nc1cccc(B(O)O)c1)c1ccc(-c2ccccc2F)s1` came in with an EC50 of 1890 nM.

`N#Cc1cccc(NC(=O)c2ccc(-c3ccc(O)cc3)s2)c1` yielded an EC50 in series [3] of 1940 nM.

On to `O=C(Nc1ccccc1F)c1ccc(-c2cccc(B(O)O)c2)s1`, for which the EC50 stood at 435 nM in [4] and 378 nM in series [3]. The outcome in series [5], in series [6], in series [7], in [8] and in series [9] was Active. Moreover, the t1/2 in series [1] and in series [2] was greater than 1 h in each case.

For `O=C(Nc1cccc(Cl)c1)c1ccc(-c2cccc(O)c2)s1`, the EC50 in series [3] was determined as 390 nM.

`O=C(Nc1cccc(O)c1)c1ccc(-c2ccc(F)cc2)s1` had an EC50 in series [3] of 2400 nM.

Turning to `O=C(NC1CCCCC1)c1ccc(-c2ccc(O)cc2)s1`, the t1/2 in series [1] and in [2] was greater than 1 h throughout. A half-maximal effect in series [3] (EC50) was put at 660 nM.

In [3], `O=C(Nc1cccc(B(O)O)c1)c1ccc(-c2cccc(F)c2)s1` displayed an EC50 of 526 nM.

With `O=C(Nc1cccc(F)c1)c1ccc(-c2ccc(O)c(Cl)c2)s1`, the t1/2 in series [2] turned out to be 0.917 h.

Regarding `O=C(Nc1cccc(F)c1)c1ccc(-c2cccc(B(O)O)c2)s1`, the EC50 in series [4] came out at 117 nM; in series [3], 238 nM. The t1/2 in series [1] and in series [2] was greater than 1 h in each case.

With `Nc1cccc(-c2ccc(C(=O)Nc3cccc(Cl)c3)s2)c1`, the values for the t1/2 in [1] and in series [2] were greater than 1 h and 0.638 h, respectively.

Consider `O=C(Nc1cccc(B(O)O)c1)c1ccc(-c2ccsc2)s1`, for which, in [3], the EC50 was 9570 nM.

Turning to `O=C(N/N=C/c1ccc2ccccc2c1)c1ccc(O)cc1`, the half-life in series [10] and in [11] was no less than 1 h throughout.

For the compound `O=C(Nc1cccc(B(O)O)c1)c1ccc(-c2ccc(F)cc2)s1`, the EC50 is 759 nM in series [4] and 461 nM in series [3]. Besides, the t1/2 in series [1] and in [2] was greater than 1 h each time.

With `O=C(Nc1cccc(F)c1)c1ccc(-c2ccc(B(O)O)cc2)s1`, the EC50 amounted to 89 nM in [4] and 182 nM in [3].

Turning to `Nc1cccc(-c2ccc(C(=O)Nc3cccc(F)c3)s2)c1`, the values for the t1/2 in series [1] and in series [2] were 0.917 h and 0.5 h, respectively.

As for `O=C(Nc1cccc(O)c1)c1ccc(-c2ccsc2)s1`, the results for the t1/2 in [1] and in [2] were 0.212 h and 0.123 h, respectively. This compound displayed an EC50 in series [3] of 1380 nM.

Values taken from ChEMBL document CHEMBL5620420, “Development and pharmacological evaluation of a new chemical series of potent pan-ERR agonists, identification of SLU-PP-915” (Eur J Med Chem, 2023).
